According to PMC6361670 (Small (Weinheim an der Bergstrasse, Germany), 2018):

What was measured:
HUVECs = test: Cytotoxicity of QA-NH2 on HUVECs; assay type: cell-based, human; conditions: 1 nM to 1 mM, 24 h, MTT
Outline: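 HUVECs were seeded at 10,000 cells per well on rat-tail collagen I; one group was pre-activated with 10 ng/mL TNF-α for 4 h. Test compound was added at 1 nM to 1 mM for 24 h. MTT (75 μg) was then added for 4 h, formazan was dissolved in 50% DMF/20% SDS at pH 5, and absorbance was read at 562 nm.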

[1] = system: E/P-selectin on activated HUVECs; test: Competitive inhibition of FITC-labeled QA-NP binding to activated HUVECs; assay type: cell-based, human; conditions: 30 min pre-incubation; flow cytometry
Outline: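 HUVECs (passage 4, EGM-2, on rat-tail collagen I) were activated with 10 ng/mL TNF-α for 4 h. Free ligand, anti-E-selectin or anti-P-selectin antibody, or unlabeled nanoparticles were pre-incubated for 30 min. FITC-labeled particles (0.2 mg/mL) were then added for 2 h at 37 °C. Cells were washed twice with PBS, trypsinized, resuspended in cold PBS, and read for FL-1 fluorescence (488/525 nm).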

[2] = system: subcutaneous MDA-MB-231 tumor xenografts; test: Whole body and ex vivo fluorescence imaging of NP distribution; assay type: in vivo, female athymic nude mice; conditions: ICG-labeled, tail vein, imaged over 24 h

Compound | effect on HUVEC proliferation (HUVECs) | QA-NP binding to activated HUVECs after pre-treatment with competitor [1] | tumor fluorescence in whole body imaging [2]
Nc1cc(NC(=O)[C@]2(O)C[C@@H](O)[C@@H](O)[C@H](O)C2)cc(C(=O)O)c1 [QA-NH2, 3-amino-5-((1S,3R,4S,5R)-1,3,4,5-tetrahydroxycyclohexane-1-carboxamido)benzoic acid] | no adverse effects | reduced | 
CC1(C)C(/C=C/C=C/C=C/C=C2\N(CCCCS(=O)(=O)O)c3ccc4ccccc4c3C2(C)C)=[N+](CCCCS(=O)(=O)[O-])c2ccc3ccccc3c21 [free ICG, indocyanine green] |  |  | did not show fluorescence in tumors at all time points
